ChEMBL document CHEMBL1933057, “Pyrrole alkanoic acid derivatives as nuisance inhibitors of microsomal prostaglandin E2 synthase-1” (Eur J Med Chem, 2012)
Active and inactive are the calls of the source. The calls are words filed in the database; no cut-off is given here.

Tests used:
[1] = target: T1, Prostaglandin E synthase (Homo sapiens) (UniProt O14684); experiment: Inhibition of human recombinant mPGES-1 in assessed as conversion of PGH2 into PGE2 at 1 uM at 20 degC after 5 mins by HPLC-UV analysis
T1 sequence (whole entry): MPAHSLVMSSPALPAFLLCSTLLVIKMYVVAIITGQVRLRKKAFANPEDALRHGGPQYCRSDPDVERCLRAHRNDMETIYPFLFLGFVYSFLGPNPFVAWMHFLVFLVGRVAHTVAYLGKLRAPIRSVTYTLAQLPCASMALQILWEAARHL
Method in brief: (§1)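 Commercial microsomal human recombinant mPGES-1, diluted about 1:200 in phosphate buffer (50 mM sodium phosphate, 100 mM NaCl, 20% glycerol, pH 7.2). Compound in DMSO added to Tris buffer (50 mM, pH 7.2) with freshly dissolved 2.5 mM reduced glutathione, 5 min, then enzyme, 5 min preincubation at room temperature. PGH2 started reaction, 5 min at room temperature. PGE2 measured by online SPE-HPLC-UV at 195 nm. Reference incubations without enzyme gave non-enzymatic PGE2.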

[2] = target: T1, Prostaglandin E synthase (Homo sapiens); experiment: Inhibition of mPGES-1 in human A549 cell microsomes assessed as conversion of PGH2 into PGE2 at 3.3 uM at 0 degC after 5 mins by HPLC-UV analysis; conditions: Microsome
Method in brief: (§2)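 Enzyme source was microsomes from A549 cells. Compound was incubated with PGH2 substrate for 5 min at 0 °C. PGE2 formation was monitored by online solid phase extraction HPLC with UV detection. Values are means of at least two independent determinations.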

[3] = target: T1, Prostaglandin E synthase (Homo sapiens); experiment: Inhibition of human recombinant mPGES-1 in assessed as conversion of PGH2 into PGE2 at 10 uM at 20 degC after 5 mins by HPLC-UV analysis in presence of 0.1% Triton X-100
Method in brief: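 Human recombinant mPGES-1 microsomes in Tris buffer (50 mM, pH 7.2) containing 2.5 mM glutathione, with 0.1% Triton X-100 added. Compound in DMSO, 5 min preincubation with enzyme at room temperature, then PGH2 substrate, 5 min reaction at 20 °C. PGE2 formed was quantified by online solid phase extraction HPLC with UV detection.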

Prostaglandin E synthase [4] = target: T2, Prostaglandin E synthase (Homo sapiens, UniProt O14684); experiment: Inhibition of human recombinant mPGES-1 in assessed as conversion of PGH2 into PGE2 at 20 degC after 5 mins by HPLC-UV analysis
T2 sequence (O14684 whole entry): T1 sequence (whole entry)
Method in brief: as §1, with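 “temperature.” for “temperature. PGE2 measured by online SPE-HPLC-UV at 195 nm. Reference incubations without enzyme gave non-enzymatic PGE2.”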

Prostaglandin E synthase [5] = target: T2, Prostaglandin E synthase; experiment: Inhibition of mPGES-1
Method in brief: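 PGH2 was the substrate, and reactions ran for 5 min. One version used microsomes from A549 cells at 0 °C. The other used commercial microsomes containing human recombinant mPGES-1, at 20 °C or room temperature, in 50 mM Tris pH 7.2 with 2.5 mM GSH. PGE2 formed was measured by online solid-phase extraction HPLC with UV detection.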

Prostaglandin E synthase [6] = target: T2, Prostaglandin E synthase; experiment: Inhibition of mPGES-1 in human A549 cell microsomes assessed as conversion of PGH2 into PGE2 at 0 degC after 5 mins by HPLC-UV analysis; set-up: species or system Microsome; method in brief: as §2

Row | inhibition [1] | inhibition [2] | SMILES | other results
1 | 78% |  | CCCCCCCCCCCC(=O)c1c(C)c(CCC(=O)O)n(Cc2ccc(Cl)cc2)c1C | 
2 | 22% |  | CCCCCCCCCCCC(=O)c1c(C)c(CC(=O)O)n(C)c1C | 
3 | 65% |  | CCCCCCCCCCCC(=O)c1c(C)c(C(=O)O)n(Cc2ccccc2)c1C | 
4 | 53% |  | CCCCCCCCCCCC(=O)c1c(C)c(CCC(=O)O)n(Cc2ccc(O)cc2)c1C | 
5 | 59% |  | CCCCCCCCCCCC(=O)c1c(C)c(C(=O)O)n(C)c1C | 
6 | 32% | 64% | CCCCCCOc1ccc(C(=O)c2c(C)c(CCC(=O)O)n(C)c2C)cc1 | 
7 | inactive | 23% | CCCCCCCCOc1ccccc1C(=O)c1c(C)c(CCC(=O)O)n(C)c1C | 
8 | 38% |  | CCCCCCCCCCCC(=O)c1c(C)[nH]c(CCC(=O)O)c1C | 
9 | 35% |  | CCCCCCCCCCCC(=O)c1c(C)c(CC(=O)O)n(Cc2ccccc2)c1C | 
10 | 28% |  | CCCCCCCCCCCC(=O)c1c(C)c(CCC(=O)O)n(Cc2ccc(C(N)=O)cc2)c1C | 
11 | 39% |  | CCCCCCCCCCCC(=O)c1c(C)c(CCC(N)=O)n(C)c1C | 
12 | inactive | inactive | CCCC(=O)c1c(C)c(CCC(=O)O)n(C)c1C | 
13 | inactive | inactive | Cc1c(C(=O)c2cccc3ccccc23)c(C)n(C)c1CCC(=O)O | 
14 | inactive | 55% | CCCCCCCC(=O)c1c(C)c(CCC(=O)O)n(C)c1C | 
15 | inactive | inactive | CCCCCCC(=O)c1c(C)c(CCC(=O)O)n(C)c1C | 
16 | 72% |  | CCCCCCCCCCCC(=O)c1c(C)c(CCC(=O)O)n(Cc2ccc(OC)cc2)c1C | 
17 | 62% |  | CCCCCCCCCCCC(=O)c1c(C)[nH]c(C(=O)O)c1C | 
18 | 27% |  | CCCCCCCCCCCC(=O)c1c(C)c(CCC(=O)O)n(Cc2ccc(C(=O)O)cc2)c1C | 
19 |  |  | CCCCCCC(Sc1nc(Cl)cc(NCc2ccc(-c3ccccc3)cc2)n1)C(=O)O (stereo not drawn) | inhibition [3]: inactive
20 | 97% | 35% | CCCCCCCCCCCCCCCC(=O)c1c(C)c(CCC(=O)O)n(C)c1C | 
21 | 22% |  | CCCCCCCCCCCC(=O)c1c(C)c(CCC#N)n(C)c1C | 
22 | 52% |  | CCCCCCCCCCCC(=O)c1c(C)c(CCC(=O)NS(C)(=O)=O)n(C)c1C | IC50 (Prostaglandin E synthase [4]): 600 nM; inhibition [3]: inactive
23 | 23% |  | CCCCCCCCCCCC(=O)c1c(C)c(CC(=O)O)n(-c2ccccc2)c1C | 
24 | 90% |  | CCCCCCCCCCCC(=O)c1c(-c2ccccc2)c(CCC(=O)O)n(C)c1C | IC50 (Prostaglandin E synthase [4]): 140 nM; inhibition [3]: inactive
25 | 52% |  | CCCCCCCCCCCC(=O)c1c(C)c(CCC(=O)O)n(Cc2ccc(C)cc2)c1C | 

Row | inhibition [1] | inhibition [2] | SMILES | other results
26 | 64% |  | CCCCCCCCCCCC(=O)c1c(-c2ccccc2)c(CCC(=O)O)n(Cc2ccccc2)c1C | 
27 | inactive |  | CCCCCCCCCCCC(=O)c1cc(C(=O)O)n(C)c1 | 
28 | inactive |  | CCCCCCCCCCCC(=O)c1cc(CC(=O)O)n(C)c1 | 
29 | 77% |  | CCCCCCCCCCCC(=O)c1c(C)c(CCC(=O)NS(=O)(=O)c2ccccc2)n(C)c1C | 
30 | inactive | inactive | Cc1c(C(=O)c2ccc(-c3ccccc3)cc2)c(C)n(C)c1CCC(=O)O | 
31 | inactive | inactive | Cc1c(C(=O)c2ccc3ccccc3c2)c(C)n(C)c1CCC(=O)O | 
32 | inactive |  | CCCCCCCCCCCC(=O)c1cc(CCC(=O)O)n(C)c1 | 
33 |  |  | CC(C)c1ccc2c(c1)c(SC(C)(C)C)c(CC(C)(C)C(=O)O)n2Cc1ccc(Cl)cc1 | inhibition [3]: 75%
34 | 70% |  | CCCCCCCCCCCC(=O)c1c(C)c(CCCC(=O)O)n(C)c1C | 
35 | 35% |  | CCCCCCCCCCCC(=O)c1c(C)c(CCC(=O)NN)n(C)c1C | 
36 | inactive | 67% | CCCCCCCOc1cccc(C(=O)c2c(C)c(CCC(=O)O)n(C)c2C)c1 | 
37 | inactive | inactive | Cc1c(C(=O)c2ccccc2)c(C)n(C)c1CCC(=O)O | 
38 | inactive | 62% | CCCCCCCCCC(=O)c1c(C)c(CCC(=O)O)n(C)c1C | 
39 | inactive | inactive | Cc1c(C(=O)CCc2ccccc2)c(C)n(C)c1CCC(=O)O | 
40 | 54% | 74% | CCCCCCCCCCCC(=O)c1c(C)c(CCC(=O)O)n(C)c1C | IC50 (Prostaglandin E synthase [4]): 670 nM; IC50 (Prostaglandin E synthase [5]): 800 nM; IC50 (Prostaglandin E synthase [6]): 800 nM; inhibition [3]: inactive
41 | 17% |  | CCCCCCCCCCCC(=O)c1c(C)[nH]c(CC(=O)O)c1C | 
42 |  |  | CS(=O)(=O)Nc1ccc([N+](=O)[O-])cc1OC1CCCCC1 [NS-398] | IC50 (Prostaglandin E synthase [5]): 10000 nM
43 | 91% | 63% | CCCCCCCCCCCCCC(=O)c1c(C)c(CCC(=O)O)n(C)c1C | 
44 | 65% |  | CCCCCCCCCCCC(=O)c1c(C)c(CCC(=O)O)n(-c2ccccc2)c1C | 
45 | 37% |  | CCCCCCCCCCCCc1c(C)c(C(=O)O)n(C)c1C | 
46 | inactive |  | Cc1c(C(=O)Cc2ccc(-c3ccccc3)cc2)c(C)n(C)c1CCC(=O)O | 
47 | 97% | inactive | CCCCCCCCCCCCCCCCCC(=O)c1c(C)c(CCC(=O)O)n(C)c1C | 
48 | 99% |  | CCCCCCCCCCCC(=O)c1c(C)c(C(=O)O)n(-c2ccccc2)c1C | 
49 | 62% |  | CCCCCCCCCCCC(=O)c1c(C)c(CCC(=O)O)n(Cc2ccccc2)c1C | 
